Data on 10 molecules can be found in ChEMBL document CHEMBL1145966, “Orally active analogues of the dopaminergic prodrug 6-(N,N-di-n-propylamino)-3,4,5,6,7,8-hexahydro-2H-naphthalen-1-one: synthesis and pharmacological activity” (J Med Chem, 2003).

Broadly, the Ki is the dissociation constant of the complex between target and ligand, obtained from inhibition or displacement. Low readings indicate a stronger hold on the target, high ones a looser hold on the target.

Experiment [1] concerns the target D(1A) dopamine receptor (Bos taurus, UniProt Q95136). Description: Binding affinity of compound for Dopamine receptor D1 using [3H]-SCH- 23390. In a few lines: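 Rat striatal membranes; inhibition of 0.20 nM [3H]SCH23390 binding at D1 sites, following Hyttel et al. Ki in nM, n = 3, SEM < 10%.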
Experiment [2] addresses D(2) dopamine receptor (Bos taurus, UniProt P20288). Nature of the experiment: Binding affinity of compound for Dopamine receptor D2 using [3H]N-0437.
For experiment [3], the system named is Rattus norvegicus. Nature of the experiment: Total full contralateral turn in rat was observed at a dose of 1.0 mg kg-1 administered perorally. Format: functional. The following applies: route oral.
The subject of experiment [4] is Rattus norvegicus. Nature of the experiment: Total full contralateral turn in rat was observed at a dose of 0.3 mg kg-1 administered perorally. Format: functional. The following applies: route oral.
Experiment [5] deals with Rattus norvegicus. Description: Total full contralateral turn in rat was observed at a dose of 0.1 mg kg-1 administered perorally. Type of experiment: functional. Conditions: route oral.

D(2) dopamine receptor, sequence (P20288 whole entry): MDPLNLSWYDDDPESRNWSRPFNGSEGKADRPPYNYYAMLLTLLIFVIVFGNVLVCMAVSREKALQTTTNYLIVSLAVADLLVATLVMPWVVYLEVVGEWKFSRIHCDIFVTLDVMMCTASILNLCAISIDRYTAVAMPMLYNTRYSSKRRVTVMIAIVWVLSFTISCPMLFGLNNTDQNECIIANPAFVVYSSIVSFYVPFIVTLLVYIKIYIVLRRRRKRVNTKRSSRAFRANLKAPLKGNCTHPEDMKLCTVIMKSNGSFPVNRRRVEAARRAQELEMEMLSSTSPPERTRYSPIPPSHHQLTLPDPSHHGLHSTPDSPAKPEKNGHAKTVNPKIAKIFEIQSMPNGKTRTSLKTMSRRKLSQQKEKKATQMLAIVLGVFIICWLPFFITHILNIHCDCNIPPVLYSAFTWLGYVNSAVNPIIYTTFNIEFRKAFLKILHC
D(1A) dopamine receptor, sequence (Q95136 whole entry): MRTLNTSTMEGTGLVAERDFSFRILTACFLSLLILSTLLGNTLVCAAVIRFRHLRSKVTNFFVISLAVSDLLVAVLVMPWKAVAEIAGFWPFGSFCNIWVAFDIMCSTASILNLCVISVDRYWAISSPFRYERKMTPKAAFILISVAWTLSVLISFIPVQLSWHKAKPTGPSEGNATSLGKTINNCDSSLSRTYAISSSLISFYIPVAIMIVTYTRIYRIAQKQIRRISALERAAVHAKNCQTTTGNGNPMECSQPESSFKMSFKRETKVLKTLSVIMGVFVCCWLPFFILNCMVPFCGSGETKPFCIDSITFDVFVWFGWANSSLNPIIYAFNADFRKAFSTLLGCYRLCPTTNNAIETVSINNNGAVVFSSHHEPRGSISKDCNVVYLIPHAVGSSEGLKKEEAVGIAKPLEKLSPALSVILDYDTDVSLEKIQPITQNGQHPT

Take `CCCN(CCC)[C@@H]1Cc2cccc(O)c2C[C@H]1C`: the values for the Ki in experiment [1] and in experiment [2] were 1.1 nM and 3 nM, respectively.

In the case of `CCCN(CCC)C1CCC2=C(C1)CC(C)(C)CC2=O` (racemic), the Total turns in experiment [3] was 204; in experiment [4] it was 23.

For `CCCN(CC)C1CCC2=C(CCCC2=O)C1` (racemic), the values for the Total turns in experiment [5] and in experiment [4] were 4840 and 8901, respectively.

Consider `CCCN(CCc1cccs1)[C@H]1CCc2c(ccc(O)c2O)C1` (racemic), for which the Ki worked out at 110 nM in experiment [1] and 6 nM in experiment [2].

As for `CCCN(CCc1cccs1)C1CCC2=C(CCCC2=O)C1` (racemic), the Total turns stood at 503 in experiment [3] and 262 in experiment [5].

For the molecule `C#CCN(C)C1CCC2=C(CCCC2=O)C1` (racemic), the Total turns in experiment [5] was found to be 713; in experiment [4] it was 513.

For `CCCN(C)C1CCC2=C(CCCC2=O)C1` (racemic), the Total turns in experiment [5] worked out at 2928; in experiment [4], 5740.

As to `CCCN(CCCF)C1CCC2=C(CCCC2=O)C1` (racemic), the Total turns in experiment [3] came out at 7540; in experiment [4], 5194.

`CCCN(CCC)[C@H]1CCC2=C(CCCC2=O)C1` (racemic): the results for the Total turns in experiment [3], in experiment [5] and in experiment [4] were 8787, 2312 and 5354, respectively.

As to `CCCN(CCc1cccs1)[C@H]1CCc2c(O)cccc2C1` (racemic) [ROTIGOTINE], the Ki is 500 nM in experiment [1] and 15 nM in experiment [2].
